Data set [1] can be described thus: Efflux ratio of apparent permeability from basolateral to apical side over apical to basolateral side in human Caco2 cells at 100 uM after 120 mins by UV-Vis spectrophotometry. The format is ADME, cell-based. To be noted: Caco-2. An outline of the steps: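 Caco-2 cells seeded at 10 000 cells/well and grown 21 days, medium changed every 48 h for 6 days then daily; TEER checked before and after, generally >1000 Ω. Monolayers preincubated twice in HBSS (pH 7.4) 30 min at 37 °C. Drug at 100 μM in HBSS on apical or basolateral side, 120 min at 37 °C. Both sides sampled, drug quantified by UV-vis against a calibration curve. Papp computed from acceptor concentration, volume, membrane area (0.11 cm2) and time (7200 s). Ratio taken as B→A over A→B.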
On the technique in general: Caco-2 cells form a polarised layer with tight junctions and transporters.

Data set [2] deals with Multidrug resistance-associated protein 1 (Homo sapiens, UniProt P33527). The experiment in a line: Inhibition of MRP1 (unknown origin) over-expressed in MDCK cells assessed as calcein accumulation incubated for 30 mins prior to Calcein-AM addition measured after 30 mins by fluorescence assay. The format is cell-based. An outline of the steps: (§1)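 MDCK-MDR1 or MDCK-MRP1 cells at 50 000 cells/well, confluent overnight. Compounds in culture medium for 30 min at 37 °C, then Calcein-AM added (2.5 μM final) for a further 30 min. Washed three times with ice-cold PBS, fluorescence read at ex 485, em 535 nm. Percent increase over untreated basal level fitted against log dose to give EC50.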
Sequence of Multidrug resistance-associated protein 1 (P33527 whole entry): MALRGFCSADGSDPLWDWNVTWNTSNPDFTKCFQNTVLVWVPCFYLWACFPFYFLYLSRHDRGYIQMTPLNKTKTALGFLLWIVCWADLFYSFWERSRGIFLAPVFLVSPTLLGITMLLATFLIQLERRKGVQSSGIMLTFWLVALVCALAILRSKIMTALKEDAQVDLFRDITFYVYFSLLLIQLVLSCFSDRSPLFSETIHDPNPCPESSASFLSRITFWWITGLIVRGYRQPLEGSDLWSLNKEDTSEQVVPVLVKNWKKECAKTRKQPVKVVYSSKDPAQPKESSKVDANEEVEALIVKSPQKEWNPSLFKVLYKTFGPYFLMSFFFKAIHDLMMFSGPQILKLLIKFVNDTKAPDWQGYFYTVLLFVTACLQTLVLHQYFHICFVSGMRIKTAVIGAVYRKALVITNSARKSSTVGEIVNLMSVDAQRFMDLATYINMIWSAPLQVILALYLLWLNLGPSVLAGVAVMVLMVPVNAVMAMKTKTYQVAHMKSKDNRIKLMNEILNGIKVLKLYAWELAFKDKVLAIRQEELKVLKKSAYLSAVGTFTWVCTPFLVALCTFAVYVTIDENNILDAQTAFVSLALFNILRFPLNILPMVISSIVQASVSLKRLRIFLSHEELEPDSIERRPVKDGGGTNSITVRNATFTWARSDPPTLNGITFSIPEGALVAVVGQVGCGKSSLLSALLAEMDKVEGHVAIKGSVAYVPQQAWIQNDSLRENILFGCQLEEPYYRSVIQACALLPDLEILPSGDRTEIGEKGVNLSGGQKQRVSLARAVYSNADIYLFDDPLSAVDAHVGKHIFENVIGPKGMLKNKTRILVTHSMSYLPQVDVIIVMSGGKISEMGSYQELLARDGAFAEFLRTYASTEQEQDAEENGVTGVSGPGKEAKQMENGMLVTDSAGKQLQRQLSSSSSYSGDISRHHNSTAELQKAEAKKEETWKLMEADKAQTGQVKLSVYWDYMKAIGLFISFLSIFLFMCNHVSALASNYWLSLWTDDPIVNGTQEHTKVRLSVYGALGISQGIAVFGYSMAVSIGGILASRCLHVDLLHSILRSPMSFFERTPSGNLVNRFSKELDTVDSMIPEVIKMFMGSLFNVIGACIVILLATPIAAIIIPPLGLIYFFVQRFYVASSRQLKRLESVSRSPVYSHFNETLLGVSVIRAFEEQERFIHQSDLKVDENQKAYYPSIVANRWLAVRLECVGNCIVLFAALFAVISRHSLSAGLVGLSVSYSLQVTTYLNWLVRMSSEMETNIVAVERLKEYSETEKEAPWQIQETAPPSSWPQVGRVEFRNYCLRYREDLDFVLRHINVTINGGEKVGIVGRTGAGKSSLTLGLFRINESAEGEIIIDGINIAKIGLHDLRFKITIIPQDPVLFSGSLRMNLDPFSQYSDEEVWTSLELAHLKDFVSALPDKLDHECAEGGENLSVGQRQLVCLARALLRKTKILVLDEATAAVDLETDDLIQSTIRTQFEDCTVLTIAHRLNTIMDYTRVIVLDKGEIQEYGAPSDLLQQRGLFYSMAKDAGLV

Data set [3] concerns the target ATP-dependent translocase ABCB1 (Homo sapiens, UniProt P08183). The experiment in a line: Inhibition of MDR1 (unknown origin) over-expressed in MDCK cells assessed as calcein accumulation incubated for 30 mins prior to Calcein-AM addition measured after 30 mins by fluorescence assay. The format is cell-based. An outline of the steps: as §1
Data set [4] concerns the target T1, Broad substrate specificity ATP-binding cassette transporter ABCG2 (Homo sapiens, UniProt Q9UNQ0).
T1 sequence (Q9UNQ0 whole entry): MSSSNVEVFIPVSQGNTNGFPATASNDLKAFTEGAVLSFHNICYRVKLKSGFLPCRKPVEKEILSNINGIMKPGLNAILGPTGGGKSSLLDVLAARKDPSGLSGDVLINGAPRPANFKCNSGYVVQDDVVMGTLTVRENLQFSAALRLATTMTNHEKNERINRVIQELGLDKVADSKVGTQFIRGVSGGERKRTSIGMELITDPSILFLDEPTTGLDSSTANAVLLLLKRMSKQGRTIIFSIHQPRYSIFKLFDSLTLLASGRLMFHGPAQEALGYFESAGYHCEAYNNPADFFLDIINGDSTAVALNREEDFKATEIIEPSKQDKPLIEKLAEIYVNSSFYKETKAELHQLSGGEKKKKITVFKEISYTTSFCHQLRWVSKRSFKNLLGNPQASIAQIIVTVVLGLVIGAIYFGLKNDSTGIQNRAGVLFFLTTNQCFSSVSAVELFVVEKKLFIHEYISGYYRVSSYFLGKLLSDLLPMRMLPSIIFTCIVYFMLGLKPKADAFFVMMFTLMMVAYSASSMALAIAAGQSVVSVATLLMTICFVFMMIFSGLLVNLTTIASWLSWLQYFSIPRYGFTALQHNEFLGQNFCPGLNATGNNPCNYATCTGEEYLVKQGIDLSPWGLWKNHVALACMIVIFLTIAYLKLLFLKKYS
The experiment in a line: Inhibition of BCRP (unknown origin) over-expressed in MDCK cells assessed as Hoechst 33342 accumulation incubated for 30 mins prior to Hoechst 33342 addition measured after 30 mins by fluorescence assay. The format is cell-based. To be noted: 0.5 h. An outline of the steps:
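MDCK-BCRP cells at 30 000 cells/well, confluent overnight. Compounds in culture medium for 30 min at 37 °C, then Hoechst 33342 added (8 μM final) for 30 min. Cells fixed 20 min in 4% PFA protected from light, washed three times with ice-cold PBS, fluorescence read at ex 340/35, em 485/20 nm. Increase over untreated basal level fitted against log dose to give EC50.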

The structures appear in SMILES notation.

Sequence of ATP-dependent translocase ABCB1 (P08183 whole entry): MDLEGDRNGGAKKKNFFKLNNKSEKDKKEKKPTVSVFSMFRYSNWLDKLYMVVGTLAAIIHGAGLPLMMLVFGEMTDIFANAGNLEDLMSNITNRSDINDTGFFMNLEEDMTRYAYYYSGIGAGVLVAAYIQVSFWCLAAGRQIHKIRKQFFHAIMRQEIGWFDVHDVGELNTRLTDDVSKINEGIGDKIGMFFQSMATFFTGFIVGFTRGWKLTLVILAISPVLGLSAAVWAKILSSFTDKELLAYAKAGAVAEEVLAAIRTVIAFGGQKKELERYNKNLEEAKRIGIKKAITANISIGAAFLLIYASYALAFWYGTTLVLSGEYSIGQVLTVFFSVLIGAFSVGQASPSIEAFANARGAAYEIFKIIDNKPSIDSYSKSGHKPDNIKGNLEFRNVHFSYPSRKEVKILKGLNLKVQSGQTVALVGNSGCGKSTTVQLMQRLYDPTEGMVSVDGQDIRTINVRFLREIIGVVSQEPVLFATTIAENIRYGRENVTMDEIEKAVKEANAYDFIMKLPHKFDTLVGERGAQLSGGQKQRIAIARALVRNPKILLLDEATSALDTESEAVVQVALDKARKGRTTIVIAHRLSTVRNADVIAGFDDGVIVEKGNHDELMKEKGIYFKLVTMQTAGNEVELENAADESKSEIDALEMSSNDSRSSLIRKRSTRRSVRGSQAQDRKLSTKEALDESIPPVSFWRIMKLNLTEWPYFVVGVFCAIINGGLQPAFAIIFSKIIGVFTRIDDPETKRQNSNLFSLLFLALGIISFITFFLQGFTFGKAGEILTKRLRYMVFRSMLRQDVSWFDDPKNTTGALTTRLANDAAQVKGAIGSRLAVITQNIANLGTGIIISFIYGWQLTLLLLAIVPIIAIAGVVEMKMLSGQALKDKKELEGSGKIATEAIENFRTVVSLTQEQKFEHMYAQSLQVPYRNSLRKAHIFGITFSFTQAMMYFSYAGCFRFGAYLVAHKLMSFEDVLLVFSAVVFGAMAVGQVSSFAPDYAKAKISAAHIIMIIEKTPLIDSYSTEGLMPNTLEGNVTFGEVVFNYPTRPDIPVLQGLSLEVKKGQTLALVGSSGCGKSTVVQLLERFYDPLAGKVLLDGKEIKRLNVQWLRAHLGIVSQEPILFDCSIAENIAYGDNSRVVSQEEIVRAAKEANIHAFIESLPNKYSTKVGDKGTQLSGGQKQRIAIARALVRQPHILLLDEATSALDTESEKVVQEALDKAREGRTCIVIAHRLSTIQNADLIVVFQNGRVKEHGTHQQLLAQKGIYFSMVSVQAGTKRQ

Turning to `COc1cc2c(cc1OC)CN(CCCC1CCCc3c(OC)cccc31)CC2` (stereo not drawn), in data set [1], the efflux ratio at 2 h, 100 µM is 4.4. Also, the EC50 entry in data set [2] (mdck) is on record as “Not Active”.
Regarding `COc1cc2c(cc1OC)CN(Cc1ccc(-c3ccc(O)cc3)cc1)CC2`, the EC50 in data set [3] (read-out: EC50) was 9300 nM.
As for `COc1ccc(-c2ccc(CN3CCc4cc(OC)c(OC)cc4C3)cc2)cc1`, the efflux ratio at 2 h, 100 µM in data set [1] is 4.4. Further, the EC50 entry in data set [2] (mdck) is “Not Active”.
Regarding `COc1ccc(-c2ccc3c(c2)C=C(CC(=O)N2CCc4cc(OC)c(OC)cc4C2)CO3)cc1`, in data set [1], the efflux ratio at 2 h, 100 µM worked out at 3.2. In addition, the EC50 was 5800 nM in data set [3] (read-out: EC50) and “Not Active” in data set [2] (mdck). Further, in data set [4], the “inhibition (INH)” value is “Not Active”.
As for `COc1ccc(-c2ccc(C(=O)N3CCc4cc(OC)c(OC)cc4C3)o2)cc1`, the efflux ratio at 2 h, 100 µM in data set [1] came to 5.2. Further, the EC50 was 910 nM in data set [3] (read-out: EC50) and “Not Active” in data set [2] (mdck). Also, the “inhibition (INH)” value in data set [4] is reported as “Not Active”.
With `COc1cc2c(cc1OC)CN(C(=O)c1ccc(-c3ccc(O)cc3)o1)CC2`, in data set [1], the efflux ratio at 2 h, 100 µM is 4.5. Also, the EC50 was 6400 nM in data set [3] (read-out: EC50) and “Not Active” in data set [2] (mdck). The “inhibition (INH)” value in data set [4] is “Not Active”.
Regarding `COc1ccc(-c2ccc(CN3CCc4cc(OC)c(OC)cc4C3)o2)cc1`, the efflux ratio at 2 h, 100 µM in data set [1] amounted to 3.7. For the same compound, the values for the EC50 in data set [3] (read-out: EC50) and in data set [2] (mdck) were 4300 nM and “Not Active”, respectively. In addition, the “inhibition (INH)” value in data set [4] is recorded as “Not Active”.
For the compound `COc1cc2c(cc1OC)CN(Cc1ccc(-c3ccc(O)cc3)o1)CC2`, the efflux ratio at 2 h, 100 µM in data set [1] is 5.7. For the same compound, the EC50 was 8100 nM in data set [3] (read-out: EC50) and “Not Active” in data set [2] (mdck). In addition, the “inhibition (INH)” value in data set [4] was “Not Active”.
Turning to `COc1ccc(-c2ccc(CC(=O)N3CCc4cc(OC)c(OC)cc4C3)cc2)cc1`, the efflux ratio at 2 h, 100 µM in data set [1] is 3.9. Further, the EC50 in data set [3] (read-out: EC50) was 800 nM; in data set [2] (read-out: EC50) it was 10000 nM. The “inhibition (INH)” value in data set [4] is recorded as “Not Active”.
Take `COc1ccc(-c2ccc(CCN3CCc4cc(OC)c(OC)cc4C3)cc2)cc1`: in data set [1], the efflux ratio at 2 h, 100 µM came out at 38. The EC50 is 570 nM in data set [3] (read-out: EC50) and “Not Active” in data set [2] (mdck). In addition, the “inhibition (INH)” value in data set [4] is on record as “Not Active”.
Regarding `COc1cc2c(cc1OC)CN(CCc1ccc(-c3ccc(F)cc3)cc1)CC2`, in data set [1], the efflux ratio at 2 h, 100 µM came to 3.8. In addition, the 50% effective concentration (EC50) was 2000 nM in data set [3] (read-out: EC50) and “Not Active” in data set [2] (mdck). Also, the “inhibition (INH)” value in data set [4] is on record as “Not Active”.
As for `COc1cc2c(cc1OC)CN(Cc1ccc(-c3ccc(F)cc3)cc1)CC2`, in data set [1], the efflux ratio at 2 h, 100 µM worked out at 3.8. Moreover, the EC50 in data set [3] (read-out: EC50) was 4900 nM; in data set [2] (mdck), “Not Active”. In data set [4], the “inhibition (INH)” value is reported as “Not Active”.
As for `COc1ccc(-c2ccc(OCCCN3CCc4cc(OC)c(OC)cc4C3)cc2)cc1`, the efflux ratio at 2 h, 100 µM in data set [1] was 7.9. Also, the EC50 in data set [3] (read-out: EC50) was 1300 nM; in data set [2] (mdck), “Not Active”. Also, in data set [4], the “inhibition (INH)” value is recorded as “Not Active”.
Regarding `COc1ccc(-c2ccc(OCCN3CCc4cc(OC)c(OC)cc4C3)cc2)cc1`, in data set [1], the efflux ratio at 2 h, 100 µM stood at 47. The EC50 in data set [3] (read-out: EC50) was 930 nM; in data set [2] (mdck), “Not Active”. Moreover, in data set [4], the “inhibition (INH)” value is “Not Active”.
In the case of `COc1ccc(-c2ccc(NCCCN3CCc4cc(OC)c(OC)cc4C3)cc2)cc1`, in data set [1], the efflux ratio at 2 h, 100 µM came out at 2.2. For the same compound, the EC50 is 1800 nM in data set [3] (read-out: EC50) and “Not Active” in data set [2] (mdck). Moreover, in data set [4], the “inhibition (INH)” value is “Not Active”.
For the compound `COc1cc2c(cc1OC)CN(CCCCOc1ccc(-c3ccc(O)cc3)cc1)CC2`, the efflux ratio at 2 h, 100 µM in data set [1] is 1.5. For the same compound, the EC50 result in data set [3] (mdck) and in data set [2] (mdck) was “Not Active” in each case. The “inhibition (INH)” value in data set [4] is “Not Active”.
`COc1ccc(-c2ccc(OCCCCN3CCc4cc(OC)c(OC)cc4C3)cc2)cc1`: the efflux ratio at 2 h, 100 µM in data set [1] worked out at 6.6. The EC50 was 4 nM in data set [3] (read-out: EC50) and “Not Active” in data set [2] (mdck). In data set [4], the “inhibition (INH)” value is “Not Active”.
With `COc1ccc(-c2ccc3c(c2)C=C(CCN2CCc4cc(OC)c(OC)cc4C2)CO3)cc1`, the efflux ratio at 2 h, 100 µM in data set [1] was 4.9. Further, the half-maximal effective concentration (EC50) is 1200 nM in data set [3] (read-out: EC50) and “Not Active” in data set [2] (mdck). In addition, the “inhibition (INH)” value in data set [4] is recorded as “Not Active”.
Take `COc1cc2c(cc1OC)CN(CCc1ccccc1-c1cccc(O)c1)CC2`: the efflux ratio at 2 h, 100 µM in data set [1] amounted to 3.2. In addition, the half-maximal effective concentration (EC50) in data set [3] (read-out: EC50) is 230 nM; in data set [2] (mdck) it was “Not Active”. Besides, the “inhibition (INH)” value in data set [4] is listed as “Not Active”.
`COc1cccc(-c2ccccc2CCN2CCc3cc(OC)c(OC)cc3C2)c1`: the efflux ratio at 2 h, 100 µM in data set [1] was found to be 4.1. In addition, the 50% effective concentration (EC50) in data set [3] (read-out: EC50) was 69 nM; in data set [2] (read-out: EC50), 23000 nM. In data set [4], the “inhibition (INH)” value is “Not Active”.

The term efflux ratio denotes a quotient of directional permeabilities that is used to spot active efflux. By EC50 is commonly meant the concentration giving half of the maximal effect.

Source of the values: ChEMBL document CHEMBL3352028, “SAR studies on tetrahydroisoquinoline derivatives: the role of flexibility and bioisosterism to raise potency and selectivity toward P-glycoprotein” (J Med Chem, 2014).
